A selection: hits, their analogues and other compounds. The true share with any hit is near 1.8%.
CRFBP-R2 block = antagonists of CRF-BP/CRF-R2 complex, primary screen, cell-based, HEK293, calcium dye fluorescence, uHTS; CRF-induced calcium fluorescence; inhibition, % at 11.8 µM; hit rate 0.59% among 350,000; AID 588475, 2011;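 active = inhibition of the ligand-induced calcium signal above about 50% at the single tested concentration, limit read from the data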
Jurkat NFkB inh = inhibitors of induced NF-kB luciferase reporter, primary screen, TCR NF-kB activation inhibitor project, cell-based, luminescence, uHTS; Jurkat, PMA/ionomycin-induced NF-kB luciferase reporter; inhibition, % at 4 µM; hit rate 0.53% among 330,000; AID 435003, 2010; in the data active = inhibition above about 50%
UPR XBP1 act = activators of adaptive XBP1 UPR arm, primary screen, cell-based, CHO-XBP1 luciferase reporter, luminescence, uHTS. IRE1-XBP1 UPR activation; percent of tunicamycin response, DMSO as zero. activation, % at 20 µM. hit rate 0.33% among 330,000. AID 463104, 2010;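 active = versus positive control, 20 µM dose yields 30% or more activation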;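 also: 100% = tunicamycin at 10 µg/mL and 0% = DMSO only wells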
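Assay system: CHO-XBP1 luciferase reporter cells; Schedule: 6 h treatment, 37 °C; Detection: glow luminescence from Steady-Glo reagent; Benchmarks: high control tunicamycin 10 µg/mL final, low control DMSO vehicle only.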
697 NFkB inh = inhibitors of PMA/ionomycin-induced NF-kB reporter, 697 cells, primary screen, B-cell NF-kB inhibitor project, cell-based, luminescence, uHTS; hit rate 0.33% among 330,000; 697 B-cell NF-kB luciferase reporter, 16 h; AID 435022, 2010; inhibition, % at 4 µM; in the data active = inhibition above about 35%
CHOP UPR activ = activators of apoptotic CHOP UPR arm, primary screen, cell-based, CHO-CHOP luciferase reporter, luminescence, uHTS | hit rate 0.34% among 330,000 | UPR activation; percent of tunicamycin response over DMSO baseline | activation, % at 10 µM;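 active = at 10 µM dose, activation of 40% or more, normalized to positive control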;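 also: 100% = tunicamycin at 10 µg/mL and 0% = DMSO alone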
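Assay system: CHO cells with stable CHOP pathway luciferase reporter; Buffer or medium: F12 plus 10% serum; Times: 16-18 h cell attachment, then 6 h compound exposure, 37 °C; Signal: luciferase luminescence; Read-out basis: percent activation relative to tunicamycin control; Control set: tunicamycin high control, DMSO low control.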
UPR XBP1 confirm = IRE1-XBP1 UPR arm activators, confirmation, cell-based, CHO-XBP1 luciferase reporter, luminescence, single concentration | shares compounds with UPR XBP1 act | activation, % at 20 µM | hit rate 63% among 1,000;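 active = reporter signal at least 30% of the positive control's activation in two or more of four replicate wells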;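 also: plate controls were DMSO negative control for no effect and tunicamycin 10 µg/mL positive control for full effect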
* hit, by the source's call; . = no result shown.

SMILES	CRFBP-R2 block	Jurkat NFkB inh	UPR XBP1 act	697 NFkB inh	CHOP UPR activ	UPR XBP1 confirm
Cc1cccc(NC(=O)CSc2nc(C)c(CC(=O)c3ccc(Br)cc3)c(C)c2C#N)c1C	17.9	-5.7	48.1*	15.9	28.5	98.2*
COc1cc(NC(=O)c2cccs2)ccc1NC(=O)c1cc2ccccc2o1	25.1	3.9	68.7*	-15.2	38.5	37.0*
CC1CC(C)CN(S(=O)(=O)N2CCCC(C(=O)NCCc3ccccc3)C2)C1 (centres undefined)	-3.0	13.7	-3.6	17.4	2.1	.
CC(NC(=O)CN1CCN(CC(=O)Nc2ccccc2Cl)CC1)c1ccc(Br)cc1 (centres undefined)	-2.9	7.5	-3.4	22.9	-0.3	.
Cc1cc(N/N=C/c2cccc([N+](=O)[O-])c2)nc(-n2nc(C)cc2C)n1	-2.6	-0.3	0.9	10.7	-0.1	.
CCn1cc(C(=O)O)c(=O)c2cnc(N3CCN(C(=S)Nc4ccccc4Cl)CC3)nc21	-10.4	6.7	-0.7	3.6	0.0	.
C#CCn1c(=NC(=O)c2ccc(Cl)s2)sc2cccc(OC)c21	20.0	-32.4	136.1*	-33.8	9.9	111.6*
COc1ccc2nc(NC(=O)c3ccccc3[N+](=O)[O-])sc2c1	2.4	-19.6	2.2	-51.7	3.0	.
Cc1ccccc1C(=O)OCC(=O)Nc1cccc(S(=O)(=O)NC2=NCCC2)c1	-1.2	-0.6	-0.4	-0.3	0.8	.
Cc1nn(CC(=O)NC2CCS(=O)(=O)C2)c(C)c1[N+](=O)[O-] (centres undefined)	11.9	1.0	3.2	7.6	0.1	.
S=C1NCN(Cc2ccco2)CN1CCc1ccccc1	0.6	-6.9	1.3	-11.6	-0.4	.
O=C(OCc1ccccc1)N(CCF)c1cn(Cc2ccccc2)c(=O)n(Cc2ccccc2)c1=O	2.2	.	.	.	.	.
CCC1(CC)C(=O)NC(=O)NC1=S	-11.9	.	.	.	.	.
Nc1c(C(=O)O)cnc2c(-c3ccc(Cl)cc3)cnn12	-10.2	-61.3	1.1	-144.1	7.7	.
C=CCn1c(NC(=O)c2ccccc2Cl)c(C#N)c2nc3ccccc3nc21	-17.6	4.1	35.2*	-10.2	0.2	-0.7
Nc1nc(Nc2cccc(F)c2)nc2ccccc12	36.6	-109.0	40.1*	-132.8	18.6	41.8*
COc1ccc(C)cc1N=Nc1ccc(O)c2ncccc12	9.9	.	.	.	.	.
Cc1nc(N2CCN(C(=O)c3cnccn3)CC2)c2c3c(sc2n1)CC(C(C)(C)C)CC3 (centres undefined)	6.4	7.9	34.1*	-11.4	8.2	-0.2
C=CCn1c(Oc2cccc(C)c2)nc2c1c(=O)n(C)c(=O)n2C	-4.5	-5.7	3.7	-12.5	0.1	.
COc1cc(CNCCO)cc(Cl)c1OCc1ccc(Cl)cc1Cl	-122.5	-9.9	62.6*	1.1	2.3	133.6*
C[C@@H]1CN([C@@H](C)CO)C(=O)CCCn2nncc2CO[C@H]1CN(C)C	2.5	.	.	.	.	.
CCCCN(CC)S(=O)(=O)c1ccc(C(=O)N(CCCN(C)C)c2nc3cc(C)cc(C)c3s2)cc1	-41.1	-1.3	45.3*	-1.6	3.9	36.3*
CO/N=C/C(=N\Nc1ccc(OC)cc1)C(=O)c1ccc(F)cc1	6.8	-5.4	-0.3	5.8	-0.5	.
Cc1occc1C(=O)Nc1nnc(C(F)(F)F)s1	-38.9	-1.0	1.2	-10.7	1.8	.
CC(C)CN(CC(C)C)C(=O)CN1C(=O)NC2(CCCc3ccccc32)C1=O (centres undefined)	-3.4	4.2	6.4	17.0	1.1	.
SMILES	CRFBP-R2 block	Jurkat NFkB inh	UPR XBP1 act	697 NFkB inh	CHOP UPR activ	UPR XBP1 confirm
COCCNC(=O)C1CC(c2cccc(F)c2)=NO1 (centres undefined)	-4.2	4.2	30.6*	13.9	-0.9	0.4
CCn1c(SCC(=O)N2CCN(c3ccccc3)CC2)nc2c([nH]c3ccccc32)c1=O	9.9	2.7	31.5*	12.2	18.0	30.4
COc1ccc(C(CCNCc2ccccc2)c2ccc(F)cc2)cc1 (centres undefined)	-44.5	-3.3	48.2*	6.2	0.6	71.3*
Cc1cc(NC(=O)c2cncc(Br)c2)ccc1NC(=O)c1cc2ccccc2o1	32.8	8.4	34.7*	-49.5	25.9	80.8*
COc1cc2c(cc1OC)C(c1cc(OC)c(OC)c(OC)c1)C1(O)C(=O)OCC1(O)C2 (centres undefined)	-1.3	.	.	.	.	.
O=C(Nc1ccc(-c2nc3c(ccc4ccccc43)o2)cc1)c1ccco1	36.9	-54.4	33.0*	-103.0	18.2	15.0
O=C(c1ccccc1)N1CCN(C(=O)C2CC2)CC1	5.2	-7.3	-0.2	-2.0	2.9	.
Cc1ccc(-c2nnn(CC(=O)Nc3ccc(S(=O)(=O)N4CCC(C)CC4)cc3)n2)cc1	12.0	5.9	44.2*	-14.4	4.2	56.5*
Cc1ccc(C(=O)Nc2ccccc2)cc1S(=O)(=O)N1CCN(C)CC1	19.3	-5.3	-3.8	6.8	1.6	.
COc1cc([N+](=O)[O-])ccc1NC(=S)NNC(=O)c1ccc2c(c1)OCO2	5.7	-3.1	30.1*	-16.7	-1.0	0.1
CCn1c(/C=C/c2ccc(O)c(O)c2)nc2ccccc2c1=O	-6.6	14.1	37.2*	-29.2	37.0	20.5
C[C@@H]1CCCCO[C@@H](CN(C)Cc2ccccc2)[C@@H](C)CN([C@H](C)CO)C(=O)c2cc(N(C)C)ccc2O1	-6.8	.	.	.	.	.
CC(C)CN=C(NS(=O)(=O)c1ccccc1)C(Cl)(Cl)Cl	-6.7	3.5	47.1*	16.4	9.6	59.5*
COc1ccc2cc1Oc1ccc(cc1)C[C@H]1c3c(cc(OC)c4c3Oc3c(ccc5c3[C@H](C2)N(C)CC5)O4)CCN1C	-46.7	7.6	68.3*	8.4	19.0	52.2*
CC(=O)N[C@@H](Cc1ccc(O)cc1)CN1C(N)=NC[C@@H]1CC(C)C	8.5	6.8	-1.1	19.1	1.4	.
CCOc1ccc(NC(=O)C(Cc2ccccc2)N2C(=O)c3cccc4cccc(c34)C2=O)cc1 (centres undefined)	-3.6	6.6	64.9*	6.7	19.1	68.7*
O=C(Nc1ccc(Cl)cc1)c1ccc(CN2CCc3ccccc3C2)cc1	-0.5	21.2	-7.1	-52.0	0.8	.
COc1cccc(-c2nc(-c3ccc(NC(=O)c4cccnc4)cc3)no2)c1	-10.7	-26.2	5.1	-72.2	5.5	.
Cc1ccc(-c2nc3cc(Cl)ccc3o2)cc1	-0.7	-135.2	-3.8	-197.9	-1.3	.

Screens deposited in PubChem by Sanford-Burnham Center for Chemical Genomics.
